Wee1 stabilizer = Wee1 degradation inhibitors, primary screen, cell-based, HeLa, Wee1K328M-luciferase, luminescence; Wee1-like protein kinase (Homo sapiens), P30291; HeLa Luc-Wee1K328M stability; 100% = proteasome inhibitor MG132 effect; reporter increase, % at 5 µM; 1.2% of 220,000 active;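 active means activation above the mean of all tested compounds plus 3 SD, set per screening run, cut at about 8.8% in these data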;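 further: cells exposed to compound for 20 h before luminescence read; 0% = DMSO alone and 100% = MG132 at 30 µM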
Rad51 HR inh = human RAD51 strand exchange inhibitors, primary screen, biochemical, fluorescence; DNA repair protein RAD51 homolog 1 (Homo sapiens), Q06609; hRad51 DNA strand exchange, fluorescence dequenching; inhibition, % at 10 µM; 0.085% of 200,000 active; AID 1385, 2008;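 active means inhibition above 40% at the single screening dose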;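 further: 0% = DMSO control wells and 100% = blanks with heterologous ssDNA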
Target sequence (Q06609 whole entry, looked up): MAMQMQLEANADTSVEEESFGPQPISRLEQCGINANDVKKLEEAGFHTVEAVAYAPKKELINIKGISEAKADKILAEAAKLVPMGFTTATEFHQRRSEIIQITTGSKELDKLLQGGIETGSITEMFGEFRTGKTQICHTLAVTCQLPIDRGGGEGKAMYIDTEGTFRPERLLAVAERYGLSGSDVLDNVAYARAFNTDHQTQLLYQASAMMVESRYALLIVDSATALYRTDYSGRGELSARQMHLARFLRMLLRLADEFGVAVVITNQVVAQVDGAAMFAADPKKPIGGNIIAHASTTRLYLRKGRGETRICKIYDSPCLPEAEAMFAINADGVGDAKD
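Assay system: Human Rad51 nucleoprotein filaments preassembled on unlabelled ssDNA | Reagent: Donor/quencher-labelled 47-bp dsDNA substrate | Doses: One concentration, 10 µM final | Times: 37 °C 15-min filament assembly, 30-min compound preincubation, 15-min exchange | Technique: Fluorescein emission 520 nm, excitation 485 nm | Benchmarks: Plate control and blank wells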
RBBP9 inh = human RBBP9 inhibitors, primary screen, biochemical, fluorescence polarization, FP-Rh probe, HTS. Serine hydrolase RBBP9 (Homo sapiens), O75884. recombinant RBBP9. inhibition, % at 7.94 µM. 0.2% of 220,000 active. AID 1515, 2009;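 active means inhibition above the campaign mean of all tested compounds plus 3 SD, cut at about 14% in these data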;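 further: plate controls were DMSO wells with RBBP9 for no effect and wells lacking RBBP9 protein for full effect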
Target sequence (O75884 whole entry, looked up): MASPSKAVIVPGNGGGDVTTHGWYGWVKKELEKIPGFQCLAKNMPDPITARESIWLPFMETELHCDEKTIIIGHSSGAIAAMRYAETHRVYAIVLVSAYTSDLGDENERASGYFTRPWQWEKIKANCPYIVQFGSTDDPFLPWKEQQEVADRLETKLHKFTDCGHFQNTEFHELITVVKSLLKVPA
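Test system: recombinant human RBBP9; Timing: 30 min then 45 min, 25 °C; Detection: fluorescence polarization; Control set: RBBP9 with DMSO as uninhibited control, no-protein wells as full inhibition; Compound dosing: one concentration, 7.94 µM nominal, 0.794% DMSO; Probe or stimulus: FP-Rh activity-based probe, 375 nM before mixing.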
DNA FID counter = compounds displacing fluorescent DNA intercalator, primary screen, artefact control for HCV NS3 helicase inhibitor project, biochemical, FID fluorescence. DNA fluorescent intercalator displacement. inhibition, % at 7.9 µM. 0.17% of 290,000 active. AID 1845, 2009; in the data active means inhibition above about 37%;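 further: 0% = vehicle and 100% = reference compound; higher means more ethidium bromide displaced from hairpin DNA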
* = called active by the depositor; · = no result shown; ! = a repeat was not active. Hits are enriched below; roughly 1.2% of the tested compounds scored in any of these assays.

SMILES	Wee1 stabilizer	Rad51 HR inh	RBBP9 inh	DNA FID counter
CCOc1ccccc1NC(=O)NCCC1=CCCCC1	2	22	-1	-18
CCOc1ccc2nc(NCCNC(=S)NCCCN(C)C)c(C#N)cc2c1	-1	-2	4	42*
CCOC(=O)N1CCC(NC(=O)c2ccc3c(Cl)c4c(nc3c2)CCCC4)CC1	-1	-5	22*	-25
COCCN(CCOC)S(=O)(=O)c1ccc(C(=O)Nc2nnc(C3CC3)o2)cc1	9.4*	10	-3	-15
CCN(CC)CCN(C(=O)c1cc2ccccc2cc1OC)c1nc2ccc(OC)cc2s1	·	·	·	44*
CC(C)(C)c1ccc(C(=O)NCCC(=O)NCc2cccs2)cc1	·	·	·	-24
Cc1nc2scc(-c3ccccc3)c2c(=O)n1N	0	-2	-1	0
FC(F)(F)c1ccccc1NC(=S)Nc1ccccc1	·	·	·	-2
O=C(O)CN1C(=O)/C(=C2\C(=O)N(Cc3ccccc3Cl)c3ccccc32)SC1=S	·	·	·	-7
O=C(NCCN1CCOCC1)c1cc(Sc2ccccc2Cl)nc2ccccc12	0	3	-5	-11
O=C([C@@H]1Cc2ccccc2CN1)N1CCN(Cc2ccccc2)CC1	·	·	·	-2
COc1cc(OC)c2c(=O)cc(-c3ccccc3)oc2c1	-1	·	-9	-20
CCOC(=O)C1=C(c2ccccc2)NC(=S)NC1c1ccc(C)c([N+](=O)[O-])c1 (configuration not stated)	-1	7	-2	-1
CSCCC(NC(=O)OC(C)(C)C)C(=O)Oc1ccc2c(=O)c(-c3ccc4c(c3)OCCO4)coc2c1 (configuration not stated)	9.9*	-4	2	-5
O=C(NC1CC2CCCC(C1)N2Cc1ccccc1)c1cccc(Cl)c1 (configuration not stated)	·	·	·	12
C=CCNc1nc(Cl)ncc1F	-3	-4	-6	4
CCOC(=O)C1C(=O)OC(C)(C)C1C(CC)C(=O)c1c(C)cc(C)cc1C (configuration not stated)	8	·	-1	-34
CN(c1ncc(C(F)(F)F)cc1Cl)N1C(=O)c2cccc(N)c2C1=O	10*	-54	-6	-6
Cc1cc(C)n2nc(C(=O)Nc3cccc(S(=O)(=O)N4CCCC4)c3)nc2n1	1	8	0	-12
O=c1oc2ccccc2cc1NCc1ccccc1O	8.9*	-8	-3	-2
COc1ccc(CCNC(=O)CCCCCNc2nc(=S)[nH]c3ccccc23)cc1OC	10*	-6	-1	-20
O=C(NC1=NCCS1)c1cccc(OC(F)F)c1	11*	11	-4	-7
C#CCOCCOCCOCCNc1nc(N2CCN(C(=O)[C@H](Cc3ccc(O)cc3)n3cc([C@@H](N)C(C)CC)nn3)CC2)nc(N2CCN(C(=O)[C@H](CCCCN)n3cc([C@@H](N)CC(C)C)nn3)CC2)n1 (some centres not stated)	3	·	5	43*
CCCCN(CC)CCNC(=S)Nc1ccc2nc(N3CCN(C)CC3)cc(C)c2c1	·	·	·	43*
Cc1ccc(OCC(=O)NCCNC(=O)c2ccncc2)cc1C	·	·	·	-10
SMILES	Wee1 stabilizer	Rad51 HR inh	RBBP9 inh	DNA FID counter
O=C(CN1CCCCCC1)Nc1ccc(S(=O)(=O)N2CCOCC2)cc1	9.6*	4	-8	13
CCOC(=O)c1c(-c2ccccc2)oc2cc(CN(C)C)c(O)c(CN(C)C)c12	1	·	-3	-11
CCc1ccc(-c2ccc(SCc3ccccn3)nn2)cc1	9.1*	5	-9	-23
COc1ccc(N(CC(=O)N2CCOCC2)S(C)(=O)=O)cc1OC	·	·	·	1
O=C(O)c1ccc(OCC(F)(F)F)nc1	1	19	2	-1
CCOC(=O)N1CCN(C(=O)c2cc3cc(Cl)ccc3[nH]2)CC1	·	·	·	-38
O=C(Nc1ccc(CN2CCS(=O)(=O)CC2)cc1)c1ccc(F)cc1	9.7*	-7	-9	-5
CCOc1ccc(NC(=O)CSc2ncn[nH]2)c([N+](=O)[O-])c1	0	-6	-5	1
OC(COc1ccc(CNCCc2ccc(C(F)(F)F)cc2)cc1)CN1CCCCC1 (configuration not stated)	-3	-4	-8	42*
Cn1c(=O)c2c(nc(N3CCN(c4ccccc4)CC3)n2CCCc2ccccc2)n(C)c1=O	-1	3	-2	1
Cc1ccccc1NC(=O)c1ccc([N+](=O)[O-])o1	9.0*	-1	-7	2
C#CCOCCOCCOCCNc1nc(N2CCN(C(=O)[C@H](Cc3ccc(O)cc3)n3cc([C@@H](N)C(C)CC)nn3)CC2)nc(N2CCN(C(=O)[C@H](CCCCN)n3cc([C@@H](N)CO)nn3)CC2)n1 (some centres not stated)	1	-10	-3	44*
COc1cc(/C=C(\C#N)C(=O)Nc2cccnc2)ccc1OC(C)C	11*	-2	0	-2
O=C(O)CCNS(=O)(=O)c1ccc2c(c1)OCCCO2	9.8*	-6	-3	-1
O=C(c1ccccc1Sc1ccc([N+](=O)[O-])cc1Cl)N1CCOCC1	0	45*	1	-19
O=C(CCCSc1nc2ccccc2[nH]1)NC1CCCCC1	9.4*	-1	-5	-5
CCCC(=O)Nc1nc2ccc(NC(=O)c3ccc(Br)o3)cc2s1	9.5*	10	-10	-5
COc1cccc(CNC(=O)CCCn2nc(C)n3c(cc4sccc43)c2=O)c1	·	·	·	-43
O=C(CC1C(=O)NCCN1Cc1c(F)cccc1Cl)NCCc1ccccn1 (configuration not stated)	9.5*	10	-5	-15
O=C(NN=C1C2CC3CC1CC(Cl)(C3)C2)c1ccccn1	9.7*	-6	1	-15
CC1Cc2ccccc2N1C(=O)CSc1nn2c(=O)c(C(C)(C)C)nnc2s1 (configuration not stated)	10*	9	-3	-27
CC(C)Oc1cccc(-c2cc(C(=O)N3CCN(c4ncccn4)CC3)c3ccccc3n2)c1	9.3*	-13	-12	-33
